Measured values published in paper PMC4312754 (Neuropharmacology, 2014).
Substitutions are numbered along the chain they refer to.

Key:
Assay in all cases: two-electrode voltage clamp, Xenopus oocytes
Format in all cases: cell-based
5-HT3AB receptor [1] = target: T1, 5-HT3AB receptor (Homo sapiens, UniProt O95264+P46098, P46098:E124Q)
T1 sequence (P46098 24-478 E124Q): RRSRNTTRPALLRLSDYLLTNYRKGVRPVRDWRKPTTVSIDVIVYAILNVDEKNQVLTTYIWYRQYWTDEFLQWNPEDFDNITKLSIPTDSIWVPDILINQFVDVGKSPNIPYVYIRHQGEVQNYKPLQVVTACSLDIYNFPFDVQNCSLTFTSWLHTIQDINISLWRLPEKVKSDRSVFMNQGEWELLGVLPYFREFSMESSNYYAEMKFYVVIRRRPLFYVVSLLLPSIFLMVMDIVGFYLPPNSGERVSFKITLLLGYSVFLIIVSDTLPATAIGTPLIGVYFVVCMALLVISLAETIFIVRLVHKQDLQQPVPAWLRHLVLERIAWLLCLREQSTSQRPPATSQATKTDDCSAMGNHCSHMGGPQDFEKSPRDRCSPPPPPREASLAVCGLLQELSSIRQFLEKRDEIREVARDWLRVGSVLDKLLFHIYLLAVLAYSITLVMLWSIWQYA
T1 sequence (O95264 22-441): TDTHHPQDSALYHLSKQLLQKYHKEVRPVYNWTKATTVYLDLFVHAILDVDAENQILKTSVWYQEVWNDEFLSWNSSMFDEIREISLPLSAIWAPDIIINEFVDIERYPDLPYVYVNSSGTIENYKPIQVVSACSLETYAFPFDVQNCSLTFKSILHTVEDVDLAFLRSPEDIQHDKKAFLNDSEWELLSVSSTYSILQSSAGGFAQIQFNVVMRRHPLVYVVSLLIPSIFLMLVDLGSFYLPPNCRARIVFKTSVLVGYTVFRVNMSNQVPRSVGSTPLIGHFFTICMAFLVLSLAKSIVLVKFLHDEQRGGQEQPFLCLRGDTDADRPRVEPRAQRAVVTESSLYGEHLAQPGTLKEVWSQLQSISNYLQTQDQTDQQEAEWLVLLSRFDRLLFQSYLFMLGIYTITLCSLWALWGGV
Outline: (§1)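 Human 5-HT3A and 5-HT3B subunits with point mutations were used. Defolliculated stage V–VI Xenopus oocytes were injected with 5–25 ng mRNA and incubated 24–72 h at 18 °C. Recordings were at 22–25 °C, holding at −60 mV. Agonist in Ca2+-free ND96 (pH 7.5) was applied for 15 s, then washed 116 s.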

5-HT3AB receptor [2] = target: T2, 5-HT3AB receptor (Homo sapiens, UniProt O95264+P46098, P46098:Y148A)
T2 sequence (P46098 24-478 Y148A): T1 sequence (P46098 24-478 E124Q) with Q101E, Y125A
T2 sequence (O95264 22-441): T1 sequence (O95264 22-441)
Outline: as §1

5-HT3AB receptor [3] = target: T3, 5-HT3AB receptor (Homo sapiens, UniProt O95264+P46098, O95264:Y146A)
T3 sequence (P46098 24-478): T1 sequence (P46098 24-478 E124Q) with Q101E
T3 sequence (O95264 22-441 Y146A): T1 sequence (O95264 22-441) with Y125A
Outline: as §1

5-HT3AB receptor [4] = target: T4, 5-HT3AB receptor (Homo sapiens, UniProt O95264+P46098, O95264:E122Q/P46098:E124Q)
T4 sequence (P46098 24-478 E124Q): T1 sequence (P46098 24-478 E124Q)
T4 sequence (O95264 22-441 E122Q): T1 sequence (O95264 22-441) with E101Q
Outline: as §1

5-HT3AB receptor [5] = target: T5, 5-HT3AB receptor (Homo sapiens, UniProt O95264+P46098, O95264:E122A)
T5 sequence (P46098 24-478): T1 sequence (P46098 24-478 E124Q) with Q101E
T5 sequence (O95264 22-441 E122A): T1 sequence (O95264 22-441) with E101A
Outline: as §1

[6] = target: T6, 5-HT3A receptor (homomeric) (Homo sapiens, UniProt P46098, Y148A)
T6 sequence (P46098 24-478 Y148A): T1 sequence (P46098 24-478 E124Q) with Q101E, Y125A

5-HT3AB receptor [7] = target: T7, 5-HT3AB receptor (Homo sapiens, UniProt O95264+P46098, O95264:E122Q/O95264:Y146A)
T7 sequence (P46098 24-478): T1 sequence (P46098 24-478 E124Q) with Q101E
T7 sequence (O95264 22-441 E122Q/Y146A): T1 sequence (O95264 22-441) with E101Q, Y125A
Outline: as §1

5-HT3AB receptor [8] = target: T8, 5-HT3AB receptor (Homo sapiens, UniProt O95264+P46098, O95264:E122Q)
T8 sequence (P46098 24-478): T1 sequence (P46098 24-478 E124Q) with Q101E
T8 sequence (O95264 22-441 E122Q): T1 sequence (O95264 22-441) with E101Q
Outline: as §1

- EC50 (5-HT3AB receptor [1]): 3 ± 0.7 µM
- EC50 (5-HT3AB receptor [2]): 11.2 ± 0.6 µM
- EC50 (5-HT3AB receptor [3]): 4.3 ± 0.3 µM
- EC50 (5-HT3AB receptor [4]): 2.4 ± 0.4 µM
- EC50 (5-HT3AB receptor [5]): 2.4 ± 0.1 µM
- EC50 [6]: 24.7 ± 0.9 µM
- EC50 (5-HT3AB receptor [7]): 3.5 ± 0.1 µM
- EC50 (5-HT3AB receptor [8]): 2.3 ± 0.1 µM
Compound: N=C(N)NC(=N)Nc1cccc(Cl)c1 [mCPBG]
